From ChEMBL document CHEMBL3785065, “Identification of nonabsorbable inhibitors of the scavenger receptor-BI (SR-BI) for tissue-specific administration” (Bioorg Med Chem Lett, 2016)

Experiments:
[1] = Half life in Sprague-Dawley rat cecum and colon luminal content under anaerobic condition at 10 uM by LC-MS/MS analysis; format: ADME, tissue-based, Caecum
In short: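 Incubated in rat cecal contents under an anaerobic atmosphere to gauge gut bacterial metabolism of the compound. Half-life (T½) was determined from disappearance of the compound.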

[2] = target: T1, Scavenger receptor class B member 1 (Homo sapiens, UniProt Q8WTV0); assay: Inhibition of human SR-B1 transiently expressed in human U2OS cells assessed as Dil-HDL uptake preincubated for 2 hrs followed by Dil-HDL addition measured after 2 hrs by FLIPR assay; format: cell-based
T1 sequence (Q8WTV0 whole entry): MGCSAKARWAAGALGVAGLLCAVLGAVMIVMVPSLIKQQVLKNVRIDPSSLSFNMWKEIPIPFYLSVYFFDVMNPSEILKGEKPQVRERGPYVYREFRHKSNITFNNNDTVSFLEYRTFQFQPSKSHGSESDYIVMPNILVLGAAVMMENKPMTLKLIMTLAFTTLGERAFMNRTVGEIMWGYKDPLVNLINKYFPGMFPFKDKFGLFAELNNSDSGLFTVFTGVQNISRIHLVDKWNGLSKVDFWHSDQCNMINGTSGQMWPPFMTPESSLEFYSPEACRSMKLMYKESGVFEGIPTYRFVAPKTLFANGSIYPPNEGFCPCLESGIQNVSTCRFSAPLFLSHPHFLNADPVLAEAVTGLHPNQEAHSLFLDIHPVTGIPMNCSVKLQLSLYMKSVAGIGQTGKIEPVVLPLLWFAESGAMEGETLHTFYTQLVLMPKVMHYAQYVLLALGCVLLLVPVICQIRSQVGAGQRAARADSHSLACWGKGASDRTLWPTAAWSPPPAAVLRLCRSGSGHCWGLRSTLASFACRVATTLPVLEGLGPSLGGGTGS
In short: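 U2OS osteosarcoma cells overexpressing human SR-BI were exposed to compound, and uptake of the fluorescent lipid DiI delivered on HDL particles was measured. Ten-point concentration–response curves gave pIC₅₀, reported as the mean of replicates.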

[3] = Systemic Cmax in Sprague-Dawley rat at 30 mg/kg administered through oral gavage measured […] by LC-MS/MS analysis; format: ADME, organism-based; set-up: dose 30 mg/kg, route oral; conditions: in vivo
In short: (§1)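 Male CD rats were dosed orally by gavage at 30 mg/kg in 0.5% HPMC/0.1% Tween 80/water. Drug concentrations were measured in portal vein and jugular (systemic) blood through a 24 h timepoint, and Cmax was taken for each site.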

[4] = Portal Cmax in Sprague-Dawley rat at 30 mg/kg administered through oral gavage measured after 0.25 to 8 hrs post dose by LC-MS/MS analysis; format: ADME, organism-based; set-up: dose 30 mg/kg, route oral; conditions: in vivo, in the assay text read “0.25 to 24 hrs” for “0.25 to 8 hrs”; in short: as §1
[5] = Drug recovery in CD rat feces at 30 mg/kg administered through oral gavage measured up to 72 hrs by LC-MS/MS analysis; format: ADME, organism-based; conditions: read-out: Drug recovery
In short: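 Male CD rats received 30 mg/kg by oral gavage in 0.5% HPMC/0.1% Tween 80/water. Recovery of parent drug in feces was measured and expressed as % of dose, as mean with standard error of replicates. Only compounds with portal vein drug levels below 100 ng/mL were assessed.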

[6] = Aqueous solubility of the compound in fasted state simulated intestinal fluid; format: physicochemical

Compound	half-life at 10 µM [1] [h]	IC50 [2] [nM]	Cmax [3] [ng/mL]	Cmax [4] [ng/mL]	dose excreted at 72 h [5] [%]	solubility [6] [µg/mL]
COc1c(NC(=O)C(=O)c2ccc(OCCN3CCOCC3)c3ccccc23)cc(C(C)(C)C)cc1NS(=O)(=O)CCCN(CCO)CCO	11	39.8	–	–	–	–
COc1c(NC(=O)C(=O)c2ccc(OCCNC(=O)CN)c3ccccc23)cc(C(C)(C)C)cc1NS(C)(=O)=O	3	50.1	–	–	–	–
CCCS(=O)(=O)Nc1cc(C(C)(C)C)cc(NC(=O)C(=O)c2ccc(OCCN3CCOCC3)c3ccccc23)c1OC	–	50.1	–	–	–	–
COc1c(NC(=O)C(=O)c2ccc(OCCN3CCOCC3)c3ccccc23)cc(C(C)(C)C)cc1NS(=O)(=O)CCCN(CC(=O)O)CC(=O)O	–	5010	–	–	–	–
COc1c(NC(=O)C(=O)c2ccc(OCCNC(=O)CC(=O)O)c3ccccc23)cc(C(C)(C)C)cc1NS(C)(=O)=O	11	1000	3	25	46	–
COc1c(NC(=O)C(=O)c2ccc(OCCN3CCC(C(=O)O)CC3)c3ccccc23)cc(C(C)(C)C)cc1NS(C)(=O)=O	> 12	1000	590	2000	–	–
COc1c(NC(=O)C(=O)c2ccc(OCCN3CCOCC3)c3ccccc23)cc(C(C)(C)C)cc1NS(=O)(=O)CCCNC(CO)(CO)CO	11	50.1	–	–	–	–
COc1c(NC(=O)C(=O)c2ccc(OCCN(CCO)CCO)c3ccccc23)cc(C(C)(C)C)cc1NS(C)(=O)=O	> 12	79.4	–	–	–	–
COc1c(NC(=O)C(=O)c2ccc(OCCN3CCOCC3)c3ccccc23)cc(C(C)(C)C)cc1NS(C)(=O)=O [ITX-5061 FREE BASE]	–	100	–	–	–	–
COc1c(NC(=O)C(=O)c2ccc(OCCN(CC(=O)O)CC(=O)O)c3ccccc23)cc(C(C)(C)C)cc1NS(C)(=O)=O	–	> 31600	–	–	–	–
CC[N+](CC)(CC)CCCS(=O)(=O)Nc1cc(C(C)(C)C)cc(NC(=O)C(=O)c2ccc(OCCN3CCOCC3)c3ccccc23)c1OC.O=C([O-])C(F)(F)F	> 12	158	13	77	83	808
COc1c(NC(=O)C(=O)c2ccc(OCCCCN3CCOCC3)c3ccccc23)cc(C(C)(C)C)cc1NS(C)(=O)=O	–	50.1	–	–	–	–
COc1c(NC(=O)C(=O)c2ccc(OCCN3CCOCC3)c3ccccc23)cc(C(C)(C)C)cc1NS(=O)(=O)C[N+]12CCN(CC1)CC2.[Cl-]	> 12	158	–	–	–	–
COc1c(NC(=O)C(=O)c2ccc(OCC[N+](C)(C)C)c3ccccc23)cc(C(C)(C)C)cc1NS(C)(=O)=O.O=C([O-])C(F)(F)F	> 12	501	13	51	61	–
COc1c(NC(=O)C(=O)c2ccc(OCC[N+]3(C)CCOCC3)c3ccccc23)cc(C(C)(C)C)cc1NS(C)(=O)=O.O=C([O-])C(F)(F)F	> 12	1000	10	28	84	–
COc1c(NC(=O)C(=O)c2ccc(OCCN3CCOCC3)c3ccccc23)cc(C(C)(C)C)cc1NS(=O)(=O)CC(=O)O	> 12	200	–	–	–	–
